The results in this text go back to publication PMC12166265 (Clinical Pharmacology and Therapeutics, 2025).

Like-named read-outs stand apart in the source and are kept apart here.

One may read the Cmax as the peak of the concentration-time curve. The AUC(0-t) is the area under the concentration-time curve up to a stated or last time point.

Data set [1] is classed as in vivo, human. As to conditions: for AUC0−24, geometric mean ratio (90% CI) of rosuvastatin + eltrombopag arm to rosuvastatin alone arm / C0 at 0 h / Cmax / AUC(0-t): both, plasma, oral; for AUC(0-t): geometric mean (90% CI); for Effect of eltrombopag administration on plasma concentrations (in words): eltrombopag 75 mg daily for 5 days.
The next data set addresses P-gp (Homo sapiens, UniProt P08183). The experiment in a line: Inhibitor screening of [3H]digoxin accumulation in HEK293 cells expressing P-gp. Format: cell-based. Summed up: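 HEK293 lines overexpressing the named transporter were grown in DMEM with 10% FBS, 1% penicillin/streptomycin and line-specific selection antibiotics, at 37°C, humidified, 5% CO₂. Cell-based uptake assays measured inhibition of transporter activity.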

The next data set concerns the target T1, OATP1B1 (Homo sapiens, UniProt Q9Y6L6).
T1 sequence (Q9Y6L6 1-691): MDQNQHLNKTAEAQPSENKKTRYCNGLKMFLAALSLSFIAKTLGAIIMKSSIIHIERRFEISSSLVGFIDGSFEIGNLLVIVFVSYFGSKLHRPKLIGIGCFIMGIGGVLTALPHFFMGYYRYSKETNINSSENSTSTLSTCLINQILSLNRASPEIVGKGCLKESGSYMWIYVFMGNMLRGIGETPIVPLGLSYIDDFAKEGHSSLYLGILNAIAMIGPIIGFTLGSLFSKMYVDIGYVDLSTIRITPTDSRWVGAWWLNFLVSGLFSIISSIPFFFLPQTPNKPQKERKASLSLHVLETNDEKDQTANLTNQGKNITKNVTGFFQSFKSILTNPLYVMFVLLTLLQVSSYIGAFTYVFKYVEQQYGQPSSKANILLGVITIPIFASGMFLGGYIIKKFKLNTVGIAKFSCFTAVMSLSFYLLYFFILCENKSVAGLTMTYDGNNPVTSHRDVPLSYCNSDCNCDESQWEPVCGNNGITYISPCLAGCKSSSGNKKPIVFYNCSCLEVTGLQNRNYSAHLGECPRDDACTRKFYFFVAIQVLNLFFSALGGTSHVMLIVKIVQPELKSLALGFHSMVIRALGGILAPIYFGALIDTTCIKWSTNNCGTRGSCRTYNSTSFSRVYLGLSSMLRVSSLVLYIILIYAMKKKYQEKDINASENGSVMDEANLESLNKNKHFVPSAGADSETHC
Format: cell-based. The conditions noted are these: HEK293 OATP1B1 cells. The method in brief: (§1)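 Transporter-overexpressing HEK293 cells were cultured in DMEM with 10% FBS, 1% penicillin/streptomycin and selection antibiotics at 37°C, 5% CO₂. Test compounds were screened at 10 μM and 30 μM, and uptake was quantified as normalised peak areas. For OATP1B1/1B3, uptake was compared with empty-vector cells, and for OATP1B1 also with cells treated with the inhibitor cyclosporine A.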

A further data set addresses T2, OATP1B3 (Homo sapiens, UniProt Q9NPD5).
T2 sequence (Q9NPD5 1-702): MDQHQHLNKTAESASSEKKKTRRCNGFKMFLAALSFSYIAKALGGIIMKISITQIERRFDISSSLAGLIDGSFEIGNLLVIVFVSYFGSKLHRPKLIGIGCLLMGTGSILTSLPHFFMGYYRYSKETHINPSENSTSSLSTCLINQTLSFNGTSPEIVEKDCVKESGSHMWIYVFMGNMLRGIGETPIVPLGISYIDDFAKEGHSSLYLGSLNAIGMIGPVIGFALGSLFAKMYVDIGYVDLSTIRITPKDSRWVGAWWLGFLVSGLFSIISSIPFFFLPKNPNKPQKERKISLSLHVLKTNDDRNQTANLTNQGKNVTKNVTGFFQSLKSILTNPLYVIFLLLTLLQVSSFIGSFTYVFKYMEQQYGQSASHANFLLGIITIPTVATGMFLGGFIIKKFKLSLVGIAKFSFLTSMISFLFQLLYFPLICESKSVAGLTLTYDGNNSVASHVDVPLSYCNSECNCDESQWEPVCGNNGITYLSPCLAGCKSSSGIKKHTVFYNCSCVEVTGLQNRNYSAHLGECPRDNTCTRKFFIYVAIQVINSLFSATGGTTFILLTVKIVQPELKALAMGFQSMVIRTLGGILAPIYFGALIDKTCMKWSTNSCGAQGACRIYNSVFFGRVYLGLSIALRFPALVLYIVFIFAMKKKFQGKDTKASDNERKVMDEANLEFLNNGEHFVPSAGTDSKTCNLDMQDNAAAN
In words: Substrate screening in HEK293 cells expressing OATP1B3. It is filed as cell-based. Summed up:
as §1

For the next data set, the target named is T3, BCRP (Homo sapiens, UniProt Q9UNQ0).
T3 sequence (Q9UNQ0 1-655): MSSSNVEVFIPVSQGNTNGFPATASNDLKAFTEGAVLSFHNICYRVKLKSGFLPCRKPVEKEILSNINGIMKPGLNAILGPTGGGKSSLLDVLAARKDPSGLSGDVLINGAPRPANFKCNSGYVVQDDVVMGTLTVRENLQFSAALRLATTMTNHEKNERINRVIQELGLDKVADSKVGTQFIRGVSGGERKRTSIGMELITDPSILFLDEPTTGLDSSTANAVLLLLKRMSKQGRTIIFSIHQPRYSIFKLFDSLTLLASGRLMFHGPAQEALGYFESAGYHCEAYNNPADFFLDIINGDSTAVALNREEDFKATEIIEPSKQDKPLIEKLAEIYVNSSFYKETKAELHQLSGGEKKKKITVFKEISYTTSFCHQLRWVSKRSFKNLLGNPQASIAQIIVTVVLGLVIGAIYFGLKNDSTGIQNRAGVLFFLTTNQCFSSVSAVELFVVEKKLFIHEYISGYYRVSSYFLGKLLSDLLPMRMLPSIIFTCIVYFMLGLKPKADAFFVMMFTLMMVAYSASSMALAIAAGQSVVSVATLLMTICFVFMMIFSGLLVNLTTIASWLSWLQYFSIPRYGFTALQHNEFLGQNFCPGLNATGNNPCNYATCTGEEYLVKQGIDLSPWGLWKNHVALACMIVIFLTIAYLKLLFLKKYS
Format: cell-based. The conditions noted are these: for Uptake in BCRP-expressing HEK293 cells compared to same cell line with Ko143: 10 μM and 30 μM, 30 min; for BCRP substrate classification: HEK293 BCRP cells. Summed up:
as §1

The subject of a further data set is ABCG2 p.Q141K variant. It is filed as in vivo, human. As to conditions: two p.Q141K (CA) vs nine REF (CC) individuals; T = 0 h. Summed up:
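Open-label fixed-sequence crossover in 11 healthy non-smoking adults aged 18–64. Single oral rosuvastatin 10 mg given after an overnight fast, with fasting continued 4 h. Heparinised venous plasma was stored at −70°C and analysed by LC–MS. ABCG2 c.421C>A was genotyped blind by PCR and Sanger sequencing. Nine CC and two CA subjects were compared at T = 0 h and by noncompartmental PK, using log-transformed geometric means and unpaired t-tests.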

Setting [2] is: human, 10 mg, AUC0−4, rosuvastatin alone arm.
Where [3] appears, read: human, AUC0−4, rosuvastatin + eltrombopag arm.

Sequence of P-gp (P08183 whole entry): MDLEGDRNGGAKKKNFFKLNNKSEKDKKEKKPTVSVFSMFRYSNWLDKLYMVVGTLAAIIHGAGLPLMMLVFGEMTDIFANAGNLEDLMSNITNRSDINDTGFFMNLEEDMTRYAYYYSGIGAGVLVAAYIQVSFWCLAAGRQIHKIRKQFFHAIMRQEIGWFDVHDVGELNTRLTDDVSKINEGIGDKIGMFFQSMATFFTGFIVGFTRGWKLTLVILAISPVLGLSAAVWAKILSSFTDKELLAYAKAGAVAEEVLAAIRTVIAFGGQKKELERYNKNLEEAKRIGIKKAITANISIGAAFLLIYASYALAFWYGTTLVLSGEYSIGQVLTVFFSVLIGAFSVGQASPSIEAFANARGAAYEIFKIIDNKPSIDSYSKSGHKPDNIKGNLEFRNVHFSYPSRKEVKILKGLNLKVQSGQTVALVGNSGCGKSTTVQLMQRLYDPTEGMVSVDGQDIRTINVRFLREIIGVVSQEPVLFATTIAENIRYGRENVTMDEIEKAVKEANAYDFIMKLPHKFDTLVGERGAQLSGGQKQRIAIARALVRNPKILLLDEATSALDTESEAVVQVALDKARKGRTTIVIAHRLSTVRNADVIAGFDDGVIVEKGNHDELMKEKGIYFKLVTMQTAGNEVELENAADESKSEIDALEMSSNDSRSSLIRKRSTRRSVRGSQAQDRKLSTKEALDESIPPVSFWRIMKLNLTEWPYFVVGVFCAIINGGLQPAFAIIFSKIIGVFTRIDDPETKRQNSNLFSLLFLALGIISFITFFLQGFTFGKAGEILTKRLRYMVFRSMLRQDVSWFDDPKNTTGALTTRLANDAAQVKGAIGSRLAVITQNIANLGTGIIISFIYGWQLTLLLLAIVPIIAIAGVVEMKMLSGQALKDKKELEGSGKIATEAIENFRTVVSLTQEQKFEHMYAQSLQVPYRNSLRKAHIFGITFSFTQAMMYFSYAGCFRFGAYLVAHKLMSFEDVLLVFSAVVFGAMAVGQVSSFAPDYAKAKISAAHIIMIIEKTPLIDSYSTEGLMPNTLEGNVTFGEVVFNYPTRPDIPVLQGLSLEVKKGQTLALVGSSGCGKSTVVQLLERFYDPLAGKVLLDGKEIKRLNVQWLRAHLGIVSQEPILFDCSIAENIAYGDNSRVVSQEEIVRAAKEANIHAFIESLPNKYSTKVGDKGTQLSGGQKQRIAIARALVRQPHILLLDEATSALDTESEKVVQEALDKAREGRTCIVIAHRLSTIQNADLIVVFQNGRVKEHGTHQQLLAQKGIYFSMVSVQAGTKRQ

`O=C(O)c1c(O)c(Cl)cc(Br)c1O` [BCDBA, 3‐bromo‐5‐chloro‐2,6‐dihydroxybenzoic acid]: in data set [1] (human), the “AUC0−24, geometric mean ratio (90% CI) of rosuvastatin + eltrombopag arm to rosuvastatin alone arm” value was 0.95 (0.89–1.02); P = 0.38; the C0 at 0 h stood at 0.57 ng/mL; the concentration peaked (Cmax) at 0.7 ng/mL. In data set [1] (human, 10 mg), the C0 at 0 h came out at 0.64 ng/mL and the Cmax was 0.7 ng/mL. Also, the AUC(0-t) in data set [1] (setting [2]) was found to be 2.13 ng·h/mL. Also, the exposure AUC(0-t) in data set [1] (setting [3]) was 2.1 ng·h/mL. In data set [1], the “Effect of eltrombopag administration on plasma concentrations (in words)” value is reported as “did not lead to corresponding increases”. In addition, in data set [1] (human, in vivo), the “AUC0−4, geometric mean ratio (90% CI) of rosuvastatin + eltrombopag arm to rosuvastatin alone arm” value was 0.98 (0.91–1.07); P = 0.78; the “Cmax, geometric mean ratio (90% CI) of rosuvastatin + eltrombopag arm to rosuvastatin alone arm” value is listed as 1.01 (0.93–1.09); P = 0.96; the “Food effects, fasted (AUC0−4) vs fed (AUC4−8)” value was “No food effects”. Also, at P-gp, the “Effect on intracellular accumulation of P-gp substrate [3H]digoxin” value is listed as “did not affect”. For the same compound, the OATP1B1 substrate classification result at OATP1B1 is “not substrates”. The OATP1B3 substrate classification result on OATP1B3 is listed as “not substrates”. Further, on BCRP, the “Uptake in BCRP-expressing HEK293 cells compared to same cell line with Ko143” value is on record as “significantly reduced” and the BCRP substrate classification result is “BCRP substrates”. In addition, the “Baseline concentrations, heterozygous p.Q141K vs homozygous reference allele” value with ABCG2 p.Q141K variant is recorded as “significantly higher”.

For `O=C(O)c1c(O)c(Cl)cc(Cl)c1O` [DCDBA, 3,5‐dichloro‐2,6‐dihydroxybenzoic acid], in data set [1] (human), the “AUC0−24, geometric mean ratio (90% CI) of rosuvastatin + eltrombopag arm to rosuvastatin alone arm” value is 1.03 (0.97–1.10); P = 0.39; the C0 at 0 h amounted to 0.8 ng/mL; the Cmax worked out at 0.98 ng/mL. Further, in data set [1] (human, 10 mg), the C0 at 0 h amounted to 0.73 ng/mL and the Cmax was 1.03 ng/mL. This compound yielded an AUC(0-t) in data set [1] (setting [2]) of 3.02 ng·h/mL. In addition, the AUC(0-t) in data set [1] (human, 10 mg, AUC0−24, rosuvastatin alone arm) came to 18.6 ng·h/mL. Also, the AUC(0-t) in data set [1] (setting [3]) was found to be 2.97 ng·h/mL. Moreover, the AUC(0-t) in data set [1] (human, AUC0−24, rosuvastatin + eltrombopag arm) was 19.2 ng·h/mL. In addition, the “Effect of eltrombopag administration on plasma concentrations (in words)” value in data set [1] is “did not lead to corresponding increases”. In addition, in data set [1] (human, in vivo), the “AUC0−4, geometric mean ratio (90% CI) of rosuvastatin + eltrombopag arm to rosuvastatin alone arm” value is given as 0.98 (0.93–1.04); P = 0.72; the “C0, geometric mean ratio (90% CI) of rosuvastatin + eltrombopag arm to rosuvastatin alone arm” value was 1.10 (1.00–1.21); P = 0.07; the “Cmax, geometric mean ratio (90% CI) of rosuvastatin + eltrombopag arm to rosuvastatin alone arm” value is recorded as 0.95 (0.85–1.06); P = 0.49; the “Food effects, fasted (AUC0−4) vs fed (AUC4−8)” value was “No food effects”. In addition, at P-gp, the “Effect on intracellular accumulation of P-gp substrate [3H]digoxin” value is recorded as “did not affect”. At OATP1B1, the OATP1B1 substrate classification entry is “not substrates”. For the same compound, the OATP1B3 substrate classification entry at OATP1B3 is reported as “not substrates”. Also, on BCRP, the “Uptake in BCRP-expressing HEK293 cells compared to same cell line with Ko143” value was “significantly reduced” and the BCRP substrate classification entry was “BCRP substrates”. Also, the “Baseline concentrations, heterozygous p.Q141K vs homozygous reference allele” value in the data set with ABCG2 p.Q141K variant was “not statistically significant”.
